SENP1 inh: blocks the human SENP1 SUMO protease catalytic domain; AID 624204; hit rate 0.21% among 360,000; inhibition, % at 10 µM; recombinant SENP1 catalytic domain, CyPet-SUMO1-YPet FRET cleavage; Q9P0U3;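 active = inhibition at least 30% at 10 µM, raw YFP signal under a set limit, fluorescence ratio 0.5 to 1.5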;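 also: 0% = enzyme with DMSO and 100% = no enzyme wells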
Target sequence (Q9P0U3 419-644 limits assumed): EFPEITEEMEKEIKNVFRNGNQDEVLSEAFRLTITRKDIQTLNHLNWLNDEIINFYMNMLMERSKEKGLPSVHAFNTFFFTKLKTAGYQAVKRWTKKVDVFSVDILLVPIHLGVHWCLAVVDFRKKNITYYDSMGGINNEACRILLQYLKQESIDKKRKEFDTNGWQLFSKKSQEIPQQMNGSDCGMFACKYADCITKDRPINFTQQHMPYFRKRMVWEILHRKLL
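Material: hSENP1 catalytic domain, recombinant; medium: Tris pH 8 with BME, BSA, NP40 and catalase; compound: single concentration of 10 µM compound, 0.5% DMSO final; technique: FRET read of cyan and yellow fluorescence; timing: 50 min enzyme reaction, room temperature, light-protected; reagent: SFCypet-SUMO1-SFYpet substrate at 25 nM; control set: no-enzyme low, enzyme-DMSO high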
SENP7 block: blocks the human protease SENP7; inhibition, % at 5 µM; hit rate 1.5% among 330,000; Q9BQF6; recombinant SENP7, Z-RLRGG-aminoluciferin luminescence, 40 min;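 active = inhibition above about 50% at the single test dose, limit read from the data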;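 also: plate controls were DMSO with enzyme for no effect and no enzyme buffer wells for full effect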
SENP8 block-1: blocks human SENP8 cleavage of Nedd8 substrate; Q96LD8; hit rate 0.64% among 360,000; inhibition, % at 20 µM; recombinant SENP8, Nedd8 substrate fluorescence; AID 602440; in the data active = inhibition mostly above about 40%, no sharp cut-off; inactive = mostly below about 27%
Target sequence (Q96LD8 whole entry, looked up): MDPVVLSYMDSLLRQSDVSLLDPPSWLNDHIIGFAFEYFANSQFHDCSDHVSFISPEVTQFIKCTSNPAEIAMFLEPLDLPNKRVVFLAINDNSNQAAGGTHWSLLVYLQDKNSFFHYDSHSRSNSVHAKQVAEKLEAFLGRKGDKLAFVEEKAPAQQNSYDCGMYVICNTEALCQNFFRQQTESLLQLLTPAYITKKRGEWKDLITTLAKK
SENP8 block-2: SENP8 protease inhibition. Q96LD8. purified SENP8, Z-RLRGG-aminoluciferin cleavage, luminescence. inhibition, % at 10 µM. hit rate 1.2% among 330,000. AID 2540; in the data active = inhibition above about 50%
SENP6 block: blocks the human protease SENP6; Q9GZR1; Recombinant SENP6 catalytic domain, aminoluciferin luminescence; inhibition, % at 10 µM; hit rate 1.8% among 330,000;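 active = inhibition above about 50% at the single tested dose, limit read from the data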;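 also: plate controls were DMSO wells with enzyme for no effect and DMSO wells lacking enzyme for full effect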
SENP8 conf: human SENP8 inhibition, confirmed | Recombinant SENP8, Z-RLRGG-aminoluciferin luminescence, 60 min | shares compounds with SENP7 block | hit rate 40% among 6,200 | inhibition, % at 12.5 µM;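 active = mean inhibition across replicates above about 50%, limit read from the data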
SENP6 confirm: human SENP6 inhibition, confirmed; recombinant SENP6, Z-RLRGG-aminoluciferin luminescence; shares compounds with SENP7 block; inhibition, % at 12.5 µM; hit rate 58% among 6,200
SENP7 confirm: human SENP7 inhibition, confirmed. shares compounds with SENP7 block. recombinant SENP7, Z-RLRGG-aminoluciferin luminescence, 40 min. inhibition, % at 12.5 µM. hit rate 69% among 6,200
Casp3 SENP sel: caspase-3 inhibition (SENP selectivity assay); shares compounds with SENP7 block; purified caspase-3, Z-DEVD-aminoluciferin luminescence, 60 min; inhibition, % at 12.5 µM; hit rate 60% among 6,200; AID 488918;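 active = mean inhibition above about 50%, limit read from the data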;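 also: plate controls were enzyme with DMSO for no effect and wells without caspase-3 for full effect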
Target sequence (P42574 28-227 limits assumed): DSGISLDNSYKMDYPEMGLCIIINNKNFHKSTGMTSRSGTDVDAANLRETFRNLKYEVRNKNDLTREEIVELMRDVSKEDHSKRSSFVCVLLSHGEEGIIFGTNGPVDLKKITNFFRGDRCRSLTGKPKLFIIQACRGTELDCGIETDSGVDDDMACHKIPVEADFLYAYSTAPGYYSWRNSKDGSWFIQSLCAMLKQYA
SENP luc ctr: counter-screen for SENP inhibitors: luminescence interference | shares compounds with SENP7 block | Pre-incubated SENP8/Z-RLRGG-aminoluciferin, luciferase luminescence interference | hit rate 39% among 6,200 | inhibition, % at 12.5 µM;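 active = mean inhibition above about 50% when retested at one dose, limit read from the data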;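 also: plate controls were DMSO wells with completed reaction for no effect and substrate without enzyme for full effect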
Active calls of the source: *. Hits are enriched below; roughly 2.5% of the tested compounds scored in any of these assays.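 The calls were made as follows, unless noted: active = mean inhibition above about 50% in the one-dose retest (limit read from the data); inactive = the rest.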

Results for c1ccc(OC2CCCCC2N2CCOCC2)cc1 (stereo not given) ?
SENP1 inh: 2; SENP8 block-1: 17

What do the screens show for `CC(C)CCN1C(=O)c2ccc(C(=O)Nc3ccccc3C(=O)O)cc2C1=O`?
SENP1 inh: 2; SENP7 block: -1; SENP8 block-1: 22; SENP8 block-2: 66*; SENP6 block: 74*; SENP8 conf: 76*; SENP6 confirm: 77*; SENP7 confirm: 86*; Casp3 SENP sel: 60*; SENP luc ctr: 77*

Results for COc1ccc(-c2cccc3c2C2CC3CCN2C(=O)OCc2ccccc2)cc1 (stereo not given) ?
SENP1 inh: -1; SENP8 block-1: 1

How did O=C(Nc1ccncc1)Nc1cccc(Cl)c1Cl do in these assays?
SENP1 inh: 0; SENP7 block: -4; SENP8 block-1: 3; SENP8 block-2: -2; SENP6 block: 15

What do the screens show for `Cc1cccc(NC(=O)c2cc3ccccc3oc2=O)c1`?
SENP1 inh: 2; SENP7 block: 97*; SENP8 block-1: 12; SENP8 block-2: 64*; SENP6 block: 88*; SENP8 conf: -6; SENP6 confirm: 9; SENP7 confirm: 7; Casp3 SENP sel: 18; SENP luc ctr: 10

Results for CCn1nccc1C(=O)Nc1ccc(C)c(C)c1 ?
SENP1 inh: -3; SENP7 block: 82*; SENP8 block-1: 10; SENP8 block-2: 65*; SENP6 block: 70*; SENP8 conf: 69*; SENP6 confirm: 64*; SENP7 confirm: 91*; Casp3 SENP sel: 84*; SENP luc ctr: 75*

How did O=C(Nc1sc2c(c1C(=O)O)CCC2)c1ccccc1 do in these assays?
SENP1 inh: 0; SENP7 block: 92*; SENP8 block-1: -59; SENP8 block-2: 94*; SENP6 block: 88*; SENP8 conf: 46; SENP6 confirm: 99*; SENP7 confirm: 103*; Casp3 SENP sel: 97*; SENP luc ctr: 85*

Results for Cn1nc(C(=O)Nc2ccc3c(c2)OCCO3)cc1C(=O)O ?
SENP1 inh: 2; SENP7 block: 66*; SENP8 block-1: 6; SENP8 block-2: 40; SENP6 block: 56*; SENP8 conf: 56*; SENP6 confirm: 54*; SENP7 confirm: 86*; Casp3 SENP sel: 85*; SENP luc ctr: 64*

How did O=C(c1cnn(-c2nc3ccccc3s2)c1)c1ccccc1O do in these assays?
SENP1 inh: 4; SENP7 block: 82*; SENP8 block-1: 17; SENP8 block-2: 38; SENP6 block: 79*; SENP8 conf: 16; SENP6 confirm: 37; SENP7 confirm: 24; Casp3 SENP sel: 18; SENP luc ctr: 9

What do the screens show for `c1ccc2cc(N3CCCCC3)ccc2c1`?
SENP1 inh: 1; SENP8 block-1: -483

What do the screens show for `CNC(=S)Nc1ccc(-c2nc3ccc(C)cc3s2)cc1`?
SENP1 inh: -59; SENP7 block: 50; SENP8 block-1: -392; SENP8 block-2: 64*; SENP6 block: 74*; SENP8 conf: 41; SENP6 confirm: 64*; SENP7 confirm: 86*; Casp3 SENP sel: 40; SENP luc ctr: 43

What do the screens show for `Nc1ccc2nc(-c3ccccc3)sc2c1`?
SENP1 inh: -55; SENP7 block: 98*; SENP8 block-1: -289; SENP8 block-2: 96*; SENP6 block: 98*; SENP8 conf: 98*; SENP6 confirm: 100*; SENP7 confirm: 103*; Casp3 SENP sel: 98*; SENP luc ctr: 97*

What do the screens show for `COc1ccc(N(C(=O)c2snc(C(N)=O)c2N)C(C(=O)NC2CCCC2)c2cc(OC)ccc2OC)cc1` (stereo not given)?
SENP1 inh: -9; SENP7 block: -5; SENP8 block-1: -290; SENP8 block-2: 1; SENP6 block: 12

How did O=C(Nc1nc(COc2ccccc2)cs1)C1CCC1 do in these assays?
SENP1 inh: 2; SENP7 block: 10; SENP8 block-1: 12; SENP8 block-2: 1; SENP6 block: 54*; SENP8 conf: -28; SENP6 confirm: -20; SENP7 confirm: -11; Casp3 SENP sel: -7; SENP luc ctr: -3

How did N#C/C(=C\c1ccc(O)c(O)c1)C(=O)N1CCCC1 do in these assays?
SENP1 inh: -41; SENP7 block: 0; SENP8 block-1: 0; SENP8 block-2: -4; SENP6 block: 12

What do the screens show for `COc1cccc(/C=N/Nc2ccc(C(=O)O)cc2)c1O`?
SENP1 inh: -7; SENP7 block: 99*; SENP8 block-1: -29; SENP8 block-2: 98*; SENP6 block: 99*; SENP8 conf: 99*; SENP6 confirm: 100*; SENP7 confirm: 102*; Casp3 SENP sel: 98*; SENP luc ctr: 97*

What do the screens show for `O=C(NC1CCN(Cc2ccc3ccccc3c2)CC1)c1ccccc1`?
SENP1 inh: 1; SENP7 block: 5; SENP8 block-1: 29; SENP8 block-2: -3; SENP6 block: 9

Results for O=C(O)c1ccc(/C=C/c2nc3ccccc3c(=O)[nH]2)cc1 ?
SENP1 inh: 1; SENP7 block: 100*; SENP8 block-1: -97; SENP8 block-2: 95*; SENP6 block: 97*; SENP8 conf: 97*; SENP6 confirm: 98*; SENP7 confirm: 102*; Casp3 SENP sel: 98*; SENP luc ctr: 56*

How did CC1=NN(C(N)=S)C(=O)C1N=Nc1ccc(F)cc1 (stereo not given) do in these assays?
SENP1 inh: 3; SENP7 block: 80*; SENP8 block-1: 18; SENP8 block-2: 79*; SENP6 block: 88*; SENP8 conf: 32; SENP6 confirm: 38; SENP7 confirm: 40; Casp3 SENP sel: 54*; SENP luc ctr: 5

How did O=C(N/N=C/c1ccc2c(c1)OCO2)c1ccc(Cl)cc1Cl do in these assays?
SENP1 inh: 1; SENP7 block: 4; SENP8 block-1: 3; SENP8 block-2: -4; SENP6 block: -30

How did CC(=O)Nc1ccc(S(=O)(=O)N2CCSC2c2ccccc2Cl)cc1 (stereo not given) do in these assays?
SENP1 inh: 2; SENP7 block: -9; SENP8 block-1: 8; SENP8 block-2: -4; SENP6 block: -7
